Bioassay records deposited in PubChem by several laboratories.
OPRM1-OPRD1 ag: OPRM1-OPRD1 heterodimerization agonism. AID 504326. hit rate 0.3% among 340,000. activation, % at 9.3 µM. P35372+P41143. cells, luminescence; in the data active = activation above about 18%
HTR5A inv ag: counter-screen for OPRM1-OPRD1 inverse agonists: human HTR5A inverse agonism; hit rate 0.083% among 340,000; HTR5A cell line, luminescence; inhibition, % at 9.3 µM; P47898; in the data active = inhibition mostly above about 23%, no sharp cut-off; inactive = mostly below about 18%
MOR-DOR inv ag: mu-delta opioid heterodimer inverse agonism | hit rate 0.21% among 340,000 | AID 504357 | cell-based MOR-DOR heterodimer luminescence | P35372+P41143 | inhibition, % at 9.3 µM; in the data active = inhibition above about 22%, passing the limit was not always enough
Arrestin-AP2 inh: human beta-arrestin and AP2 interaction inhibition; FITC-arrestin peptide / GST-AP2 beads, flow cytometry; AP2 beta2 appendage carries R879A mutation; hit rate 0.31% among 340,000; inhibition, % at 10 µM; AID 504490;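 active = inhibition above a set limit, near 3 SD of compounds lacking own fluorescence, cut at about 54% in these data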
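Test system: GST-tagged AP2 beta2-adaptin appendage (R879A) on 4 µm glutathione beads; also added: fluorescein-tagged arrestin peptide at 50 nM final; timing: 12 min plus 1 h, RT; signal: flow cytometry, FL1 (488/535 nm); read-out: percent drop in bead-associated FITC signal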
HTR5A ag ctr: HTR5A agonism, opioid heterodimer counter-screen | P47898 | HTR5A agonist assay, luminescence, cell-based | activation, % at 9.3 µM | hit rate 0.61% among 340,000 | AID 504692; in the data active = activation mostly above about 9.5%, no sharp cut-off; inactive = mostly below about 7.6%
DAGLB inh: diacylglycerol lipase beta (human) inhibition; inhibition, % at 5.17 µM; HEK293T DAGLB membrane lysate, EnzChek fluorogenic substrate; Q8NCG7; hit rate 0.059% among 340,000; in the data active = inhibition above about 34%
Target sequence (Q8NCG7 whole entry, looked up): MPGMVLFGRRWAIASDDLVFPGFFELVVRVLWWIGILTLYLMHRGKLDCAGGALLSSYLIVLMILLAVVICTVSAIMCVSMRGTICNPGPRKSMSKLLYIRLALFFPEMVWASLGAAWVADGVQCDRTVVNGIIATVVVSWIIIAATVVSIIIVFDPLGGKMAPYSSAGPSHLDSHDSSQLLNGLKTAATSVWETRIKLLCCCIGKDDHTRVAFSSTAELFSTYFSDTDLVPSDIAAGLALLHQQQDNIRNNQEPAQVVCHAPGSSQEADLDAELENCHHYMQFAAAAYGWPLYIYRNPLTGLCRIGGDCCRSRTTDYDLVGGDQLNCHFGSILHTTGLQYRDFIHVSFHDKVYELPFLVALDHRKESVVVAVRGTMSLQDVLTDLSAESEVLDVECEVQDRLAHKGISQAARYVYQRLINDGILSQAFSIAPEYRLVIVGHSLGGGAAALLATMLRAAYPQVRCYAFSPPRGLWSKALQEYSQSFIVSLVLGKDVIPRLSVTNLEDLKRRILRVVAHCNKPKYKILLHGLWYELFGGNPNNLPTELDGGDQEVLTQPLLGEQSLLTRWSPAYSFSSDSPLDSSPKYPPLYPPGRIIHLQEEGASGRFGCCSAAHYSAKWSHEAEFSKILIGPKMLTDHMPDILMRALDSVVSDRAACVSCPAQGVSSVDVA
Of the large screens only hits and unclear results are named; the others gave an inactive call. Rows were chosen to be rich in hits. Some 1.4% of all compounds tested hit in one or more screens of this group.

O=S(=O)(NC1CCCC1)c1ccc(F)cc1F	none (no result: OPRM1-OPRD1 ag, HTR5A inv ag, MOR-DOR inv ag, Arrestin-AP2 inh, HTR5A ag ctr)
CCN(CC)CCN(C(=O)CCS(=O)(=O)c1ccccc1)c1nc2cc(C)cc(C)c2s1	none
COC(=O)CN(C)C(=O)CC1C(=O)NCCN1CC(C)(C)C (stereo unspecified)	HTR5A ag ctr 13
COC(=O)c1ccc(C(=O)OC)c(NC(=O)Cc2cccs2)c1	none (no result: OPRM1-OPRD1 ag, HTR5A inv ag, MOR-DOR inv ag, Arrestin-AP2 inh, HTR5A ag ctr)
O=C(C#Cc1ccccc1)Nc1ccc(F)cc1	HTR5A ag ctr 9.0
CN(CC(=O)Nc1ccc(Cl)cc1)C(=O)CN1C(=O)C2CCCCC2C1=O (stereo unspecified)	none (no result: OPRM1-OPRD1 ag, HTR5A inv ag, MOR-DOR inv ag, Arrestin-AP2 inh, HTR5A ag ctr)
CC(C)CC(C(=O)N1CCOCC1)N1Cc2ccccc2C1=O (stereo unspecified)	HTR5A ag ctr 12.5
O=C(c1ccccc1)c1c2c(cc3sc4ccccc4[n+]13)-c1cccc3cccc-2c13	OPRM1-OPRD1 ag 90, HTR5A ag ctr 33
Cc1ccc2ccccc2c1NC(=O)CNCc1ccccc1	none (no result: OPRM1-OPRD1 ag, HTR5A inv ag, MOR-DOR inv ag, Arrestin-AP2 inh, HTR5A ag ctr)
O=C1C2=C(c3ccccc31)[N+](=O)[C@@H]1CCCC[C@@H]1N2[O-]	MOR-DOR inv ag 46
CCOc1ccc(NC(=O)Cn2nnc(C(=O)NCc3ccc4c(c3)OCO4)c2N)cc1	HTR5A ag ctr 13
COCOCCn1cc(CN2CCS(=O)(=O)N(Cc3ccc(-c4ccccc4)cc3)C(C(C)C)C2=O)nn1 (stereo unspecified)	none (no result: OPRM1-OPRD1 ag, HTR5A inv ag, MOR-DOR inv ag, Arrestin-AP2 inh, HTR5A ag ctr)
Cc1csc(NC(=O)c2c(O)c3c(n(CC(C)C)c2=O)CCCC3)n1	HTR5A ag ctr 11
Cc1cc(C=O)sc1[B-](F)(F)F	none
COc1cc(NC(=O)CNC(=O)Cn2c(C)cc3ccccc3c2=O)cc(OC)c1OC	none
CCOc1ccccc1NS(=O)(=O)c1ccc(OC)c(OC)c1	none
CCOc1cc(C)c(S(=O)(=O)Nc2ccc(Cl)cn2)cc1C	HTR5A ag ctr 14.0
CC1(C)Cc2cccc(OCC(=O)Nc3ccccc3F)c2O1	none
Cc1ccc(S(=O)(=O)c2nc(/C=C/c3ccccc3)oc2N2CCC(C(N)=O)CC2)cc1	none (no result: OPRM1-OPRD1 ag, HTR5A inv ag, MOR-DOR inv ag, Arrestin-AP2 inh, HTR5A ag ctr)
CC(=O)Nc1ccc(S(=O)(=O)NC2(C(F)(F)F)NC(=O)N(C3CCCCC3)C2=O)cc1 (stereo unspecified)	HTR5A ag ctr 10
CC1Cc2ccccc2N1C(=O)COC(=O)c1ccccc1NCCO (stereo unspecified)	none
CN(CC(=O)Nc1cccc(S(=O)(=O)N(C)c2ccccc2)c1)Cc1cccs1	none (no result: OPRM1-OPRD1 ag, HTR5A inv ag, MOR-DOR inv ag, Arrestin-AP2 inh, HTR5A ag ctr)
CO[C@H](C(=O)N(C)C[C@@H]1OCc2ccccc2-c2c(n(C)c3ccccc23)C(=O)N([C@H](C)CO)C[C@@H]1C)c1ccccc1	none (no result: OPRM1-OPRD1 ag, HTR5A inv ag, MOR-DOR inv ag, Arrestin-AP2 inh, HTR5A ag ctr)
O=C1CC(C(=O)O)S/C(=N\NC(=O)c2ccccc2)N1 (stereo unspecified)	HTR5A ag ctr 12
Cc1cc(C)c2c(=O)n3c(nc2c1)C(C)NC(=O)c1cccnc1-3 (stereo unspecified)	none (no result: OPRM1-OPRD1 ag, HTR5A inv ag, MOR-DOR inv ag, Arrestin-AP2 inh, HTR5A ag ctr)
O=C(NCC1(c2ccccc2)CCCC1)C(=O)NCC1(c2ccccc2)CCCC1	HTR5A ag ctr 9.9
COc1ccc(Nc2nc(S(=O)(=O)c3ccc(C)cc3)c(Cl)s2)cc1	HTR5A ag ctr 13
CCC(C)n1c(SCC(=O)NC2CC2)nc2ccccc2c1=O (stereo unspecified)	none (no result: OPRM1-OPRD1 ag, HTR5A inv ag, MOR-DOR inv ag, Arrestin-AP2 inh, HTR5A ag ctr)
C=C(C)Cn1c(CCNC(=O)C(C)(C)C)nc2ccccc21	HTR5A ag ctr 10.4
CC[C@]12c3[nH]c4cc(-c5ccco5)ccc4c3CCN1C(=O)[C@@H](CC(=O)NCc1cccc(C(F)(F)F)c1)C[C@@H]2C(=O)N1CCN(C(=O)c2ccco2)CC1	HTR5A ag ctr 3.5
CCOC(=O)N1CCC(NC(=O)CCS(=O)(=O)c2ccc3c(c2)CCN3C(C)=O)CC1	none
Cc1cc(C(=O)CCl)c(C)n1CCc1ccc(Cl)cc1	OPRM1-OPRD1 ag 19, HTR5A ag ctr 17
COc1ccc(Cc2noc(=O)[nH]2)cc1	none (no result: OPRM1-OPRD1 ag, HTR5A inv ag, MOR-DOR inv ag, Arrestin-AP2 inh, HTR5A ag ctr)
Cc1cccc(-c2noc(CCCC(=O)N3CCOCC3)n2)c1	HTR5A ag ctr 9.8
Cc1nn(-c2ccc(F)cc2)c(Cl)c1/C=C/C(=O)OCC(=O)Nc1ccc(F)cc1F	none
Cn1ncc2c(O/N=C(\N)c3ccc(C(C)(C)C)cc3)ncnc21	OPRM1-OPRD1 ag 182, HTR5A ag ctr 68
CC(C)c1ccc(OCC(=O)NNC(=S)NC(=O)c2cccs2)c(Br)c1	HTR5A ag ctr 11.8
Cc1ccc(NC(=O)COc2cccc3c2OC(C)(C)C3)c(O)c1	HTR5A ag ctr 13
Cc1cccc(C(=Cc2ccc([N+](=O)[O-])cc2)C(=O)O)c1	none (no result: OPRM1-OPRD1 ag, HTR5A inv ag, MOR-DOR inv ag, Arrestin-AP2 inh, HTR5A ag ctr)
